Assays:
Rattus norvegicus [1] = species on record: Rattus norvegicus; test: Maximum rate constant for 7-ethoxycoumarin deethylation in rat liver microsomes exposed to 3-methylcholanthrene at concentration of 75 nM; conditions: Microsome
Rattus norvegicus [2] = species on record: Rattus norvegicus; test: Maximum rate constant for 7-ethoxycoumarin deethylation in rat liver microsomes exposed to 3-methylcholanthrene at concentration of 25 nM; conditions: Microsome
Rattus norvegicus [3] = species on record: Rattus norvegicus; test: Compound was evaluated for alpha -rate constant, in liver microsomes from beta-naphthoflavone-exposed rats; conditions: Microsome
Method in brief: (§1)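 Rats (male Sprague-Dawley, 75-125 g) dosed ip with 3MC or βNF, 50 mg/kg in corn oil, on 3 successive days; liver microsomes isolated day 4. 7-Ethoxycoumarin deethylation (2.5-300 μM substrate) measured with inhibitor present; KM and Vmax by Eisenthal–Cornish-Bowden direct linear method. Ki from x-intercept of least-squares KM/Vmax vs [I]; αKi from x-intercept of 1/Vmax vs [I].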

Rattus norvegicus [4] = species on record: Rattus norvegicus; test: Maximum rate constant for 7-ethoxycoumarin deethylation in rat liver microsomes exposed to beta-naphthoflavone at 500 uM; conditions: Microsome
Method in brief: (§2)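 Liver microsomes from male Sprague-Dawley rats given 3MC or βNF ip (50 mg/kg/day, corn oil, 3 days), harvested day 4. NADPH-regenerating system in 0.1 M Tris-HCl pH 7.4. Substrate 2.5-300 μM final. Inhibitor added from methanol stock. Reaction started with 0.375-0.56 mg microsomal protein, run 4 min at 37 °C, stopped with TCA. 7-Hydroxycoumarin fluorescence read at pH 10.3. At least four assays per substrate concentration. KM and Vmax by direct linear method, with distribution-free 95% confidence limits.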

Rattus norvegicus [5] = species on record: Rattus norvegicus; test: Michaelis-Menten constant for 7-ethoxycoumarin deethylation in rat liver microsomes exposed to beta-naphthoflavone at 500 uM; conditions: Microsome
Method in brief: (§3)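 Liver microsomes from young male Sprague-Dawley rats (75-125 g) given the inducer ip in corn oil at 50 mg/kg on 3 successive days, microsomes isolated on day 4. 7-Ethoxycoumarin (2.5 to 300 μM final) in 0.1 M Tris-HCl pH 7.4 with NADPH-regenerating system. Reaction started with microsomal protein (0.375-0.56 mg), run 4 min at 37 °C, stopped with TCA. 7-Hydroxycoumarin read fluorometrically at pH 10.3. Inhibitor added from methanol stock, ≥4 assays per condition. KM/Vmax obtained by the Eisenthal–Cornish-Bowden direct linear method with 95% distribution-free confidence limits.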

Rattus norvegicus [6] = species on record: Rattus norvegicus; test: Michaelis-Menten constant for 7-ethoxycoumarin deethylation in rat liver microsomes exposed to 3-methylcholanthrene at concentration of 75 nM; conditions: Microsome
Rattus norvegicus [7] = species on record: Rattus norvegicus; test: Compound was evaluated for alpha -rate constant, in liver microsomes from 3-methylcholanthrene-exposed rats; conditions: Microsome
Method in brief: as §1

Rattus norvegicus [8] = species on record: Rattus norvegicus; test: Michaelis-Menten constant for 7-ethoxycoumarin deethylation in rat liver microsomes exposed to 3-methylcholanthrene at concentration of 25 nM; conditions: Microsome
Rattus norvegicus [9] = species on record: Rattus norvegicus; test: Maximum rate constant for 7-ethoxycoumarin deethylation in rat liver microsomes exposed to 3-methylcholanthrene at concentration of 50 nM; conditions: Microsome
Rattus norvegicus [10] = species on record: Rattus norvegicus; test: Michaelis-Menten constant for 7-ethoxycoumarin deethylation in rat liver microsomes exposed to 3-methylcholanthrene at concentration of 50 nM; conditions: Microsome
Rattus norvegicus [11] = species on record: Rattus norvegicus; test: Maximum rate constant for 7-ethoxycoumarin deethylation in rat liver microsomes exposed to beta-naphthoflavone at 1500 uM; conditions: Microsome
Method in brief: as §2

Rattus norvegicus [12] = species on record: Rattus norvegicus; test: Michaelis-Menten constant for 7-ethoxycoumarin deethylation in rat liver microsomes exposed to beta-naphthoflavone at 1500 nM; conditions: Microsome
[13] = Compound was evaluated for inhibition constant, in liver microsomes from beta-naphthoflavone-exposed rats; set-up: species or system Rattus norvegicus, Microsome
Rattus norvegicus [14] = species on record: Rattus norvegicus; test: Michaelis-Menten constant for 7-ethoxycoumarin deethylation in rat liver microsomes exposed to beta-naphthoflavone at 1000 nM; conditions: Microsome
[15] = Compound was evaluated for inhibition constant, in liver microsomes from 3-methylcholanthrene-exposed rats; set-up: species or system Rattus norvegicus, Microsome
Rattus norvegicus [16] = species on record: Rattus norvegicus; test: Maximum rate constant for 7-ethoxycoumarin deethylation in rat liver microsomes exposed to beta-naphthoflavone at 1000 nM; conditions: Microsome
Rattus norvegicus [17] = species on record: Rattus norvegicus; test: Maximum rate constant for 7-ethoxycoumarin deethylation in rat liver microsomes exposed to beta-naphthoflavone at concentration of 1500 uM; conditions: Microsome
Method in brief: as §2

Rattus norvegicus [18] = species on record: Rattus norvegicus; test: Maximum rate constant for 7-ethoxycoumarin deethylation in rat liver microsomes exposed to beta-naphthoflavone at concentration of 1000 uM; conditions: Microsome
Method in brief: as §2

Rattus norvegicus [19] = species on record: Rattus norvegicus; test: Michaelis-Menten constant for 7-ethoxycoumarin deethylation in rat liver microsomes exposed to 3-methylcholanthrene at concentration of 100 uM; conditions: Microsome
Method in brief: as §2

Rattus norvegicus [20] = species on record: Rattus norvegicus; test: Michaelis-Menten constant for 7-ethoxycoumarin deethylation in rat liver microsomes exposed to 3-methylcholanthrene at concentration of 200 uM; conditions: Microsome
Method in brief: as §2

Rattus norvegicus [21] = species on record: Rattus norvegicus; test: Maximum rate constant for 7-ethoxycoumarin deethylation in rat liver microsomes 3-methylcholanthrene at concentration of 50 nM; conditions: Microsome
Rattus norvegicus [22] = species on record: Rattus norvegicus; test: Maximum rate constant for 7-ethoxycoumarin deethylation in rat liver microsomes 3-methylcholanthrene at concentration of 200 nM; conditions: Microsome
Rattus norvegicus [23] = species on record: Rattus norvegicus; test: Maximum rate constant for 7-ethoxycoumarin deethylation in rat liver microsomes 3-methylcholanthrene at concentration of 100 nM; conditions: Microsome
Rattus norvegicus [24] = species on record: Rattus norvegicus; test: Maximum rate constant for 7-ethoxycoumarin deethylation in rat liver microsomes exposed to 3-methylcholanthrene at 5 uM; conditions: Microsome
Method in brief: as §2

Rattus norvegicus [25] = species on record: Rattus norvegicus; test: Compound was evaluated for alpha inhibition constant, in liver microsomes from 3-methylcholanthrene-exposed rats; conditions: Microsome
Method in brief: as §1

Rattus norvegicus [26] = species on record: Rattus norvegicus; test: Michaelis-Menten constant for 7-ethoxycoumarin deethylation in rat liver microsomes exposed to beta-naphthoflavone at 200 uM; conditions: Microsome
Method in brief: as §2

Rattus norvegicus [27] = species on record: Rattus norvegicus; test: Maximum rate constant for 7-ethoxycoumarin deethylation in rat liver microsomes exposed to 3-methylcholanthrene at 50 uM; conditions: Microsome
Method in brief: as §2

Rattus norvegicus [28] = species on record: Rattus norvegicus; test: Michaelis-Menten constant for 7-ethoxycoumarin deethylation in rat liver microsomes 3-methylcholanthrene at a concentration of 5 uM; conditions: Microsome
Method in brief: as §2

Rattus norvegicus [29] = species on record: Rattus norvegicus; test: Michaelis-Menten constant for 7-ethoxycoumarin deethylation in rat liver microsomes exposed to 3-methylcholanthrene at concentration of 10 uM; conditions: Microsome
Method in brief: as §2

Rattus norvegicus [30] = species on record: Rattus norvegicus; test: Maximum rate constant for 7-ethoxycoumarin deethylation in rat liver microsomes exposed to beta-naphthoflavone at 200 uM; conditions: Microsome
Method in brief: as §2

Rattus norvegicus [31] = species on record: Rattus norvegicus; test: Maximum rate constant for 7-ethoxycoumarin deethylation in rat liver microsomes exposed to beta-naphthoflavone at 100 uM; conditions: Microsome
Method in brief: as §2

Rattus norvegicus [32] = species on record: Rattus norvegicus; test: Compound was evaluated for alpha inhibition constant, in liver microsomes from beta-naphthoflavone-exposed rats; conditions: Microsome
Method in brief: as §1

Rattus norvegicus [33] = species on record: Rattus norvegicus; test: Michaelis-Menten constant for 7-ethoxycoumarin deethylation in rat liver microsomes exposed to beta-naphthoflavone at 50 uM; conditions: Microsome
Method in brief: as §3

Rattus norvegicus [34] = species on record: Rattus norvegicus; test: Michaelis-Menten constant for 7-ethoxycoumarin deethylation in rat liver microsomes exposed to beta-naphthoflavone at 100 uM; conditions: Microsome
Method in brief: as §2

Rattus norvegicus [35] = species on record: Rattus norvegicus; test: Michaelis-Menten constant for 7-ethoxycoumarin deethylation in rat liver microsomes exposed to 3-methylcholanthrene at a concentration of 5 uM; conditions: Microsome
Method in brief: as §2

Rattus norvegicus [36] = species on record: Rattus norvegicus; test: Maximum rate constant for 7-ethoxycoumarin deethylation in rat liver microsomes exposed to beta-naphthoflavone at concentration of 500 uM; conditions: Microsome
Method in brief: as §2

Rattus norvegicus [37] = species on record: Rattus norvegicus; test: Maximum rate constant for 7-ethoxycoumarin deethylation in rat liver microsomes exposed to 3-methylcholanthrene at concentration of 100 nM; conditions: Microsome
Rattus norvegicus [38] = species on record: Rattus norvegicus; test: Michaelis-Menten constant for 7-ethoxycoumarin deethylation in rat liver microsomes exposed to exposed to 3-methylcholanthrene at concentration; conditions: Microsome
Rattus norvegicus [39] = species on record: Rattus norvegicus; test: Compound was evaluated for alpha -rate constant, in liver microsomes from beta-naphthoflavone-exposed rats; competitive inhibition; conditions: Microsome
Method in brief: as §1

Rattus norvegicus [40] = species on record: Rattus norvegicus; test: Maximum rate constant for 7-ethoxycoumarin deethylation in rat liver microsomes exposed to 3-methylcholanthrene at concentration of 200 uM; conditions: Microsome, 225 nM, in the assay text read “225 nM” for “200 uM”
Method in brief: as §2

| Alpha Ki (Rattus norvegicus [3]) [nM] | Vmax (pM min-1 mg-1) (Rattus norvegicus [4]) | Km (Rattus norvegicus [5]) [µM] | Alpha Ki (Rattus norvegicus [7]) [nM] | Vmax (pM min-1 mg-1) (Rattus norvegicus [9]) | Km (Rattus norvegicus [10]) [µM] | Km (Rattus norvegicus [12]) [µM] | Ki [13] [nM] | Km (Rattus norvegicus [14]) [µM] | Ki [15] [nM] | Vmax (pM min-1 mg-1) (Rattus norvegicus [17]) | Vmax (pM min-1 mg-1) (Rattus norvegicus [18]) | Km (Rattus norvegicus [19]) [µM] | Structure (SMILES) | further results |
| --- | --- | --- | --- | --- | --- | --- | --- | --- | --- | --- | --- | --- | --- | --- |
| 4000 | 1200 | 33.9 | 280 | 143 | 26.6 | 93.2 | 130 | 60 | 26 |  |  |  | O=c1cc(-c2ccccc2)oc2ccc3ccccc3c12 [BETA-NAPHTHOFLAVONE] | Vmax (pM min-1 mg-1) (Rattus norvegicus [1]): 134; Vmax (pM min-1 mg-1) (Rattus norvegicus [2]): 159; Km (Rattus norvegicus [6]): 39.7 µM; Km (Rattus norvegicus [8]): 19.2 µM; Vmax (pM min-1 mg-1) (Rattus norvegicus [11]): 1000; Vmax (pM min-1 mg-1) (Rattus norvegicus [16]): 1100 |
| 11000 | 1300 | 36.9 | 210 |  | 19.2 | 93.1 | 240 | 66.3 | 49 | 1210 | 1240 | 16.7 | O=c1cc(-c2ccccc2)oc2cc3ccccc3cc12 | Km (Rattus norvegicus [20]): 31.5 µM; Vmax (pM min-1 mg-1) (Rattus norvegicus [21]): 150; Vmax (pM min-1 mg-1) (Rattus norvegicus [22]): 88; Vmax (pM min-1 mg-1) (Rattus norvegicus [23]): 114 |
|  |  |  |  |  |  |  | 19000 |  | 11000 |  |  |  | CC(C)c1ccccc1-n1cccc1 | Vmax (pM min-1 mg-1) (Rattus norvegicus [24]): 141; Alpha Ki (Rattus norvegicus [25]): 60000 nM; Km (Rattus norvegicus [26]): 91.3 µM; Vmax (pM min-1 mg-1) (Rattus norvegicus [27]): 94; Km (Rattus norvegicus [28]): 10.2 µM; Km (Rattus norvegicus [29]): 29.7 µM; Vmax (pM min-1 mg-1) (Rattus norvegicus [30]): 493; Vmax (pM min-1 mg-1) (Rattus norvegicus [31]): 652; Alpha Ki (Rattus norvegicus [32]): 270000 nM; Km (Rattus norvegicus [33]): 44.1 µM; Km (Rattus norvegicus [34]): 52.2 µM; Km (Rattus norvegicus [35]): 17.9 µM |
|  |  | 50.3 | 570 | 153 | 22.3 | 136 | 190 | 115 | 33 | 1330 | 1370 | 35.8 | O=c1cc(-c2ccccc2)oc2ccccc12 [FLAVONE] | Vmax (pM min-1 mg-1) (Rattus norvegicus [36]): 1340; Vmax (pM min-1 mg-1) (Rattus norvegicus [37]): 149; Km (Rattus norvegicus [38]): 62.6 µM; Alpha Ki (Rattus norvegicus [39]): Competitive inhibition; Vmax (pM min-1 mg-1) (Rattus norvegicus [40]): 120 |
